Jurkat tox 60K: reduces viability or proliferation of Jurkat cells; AID 463; inhibition, % at 4 µM; 56,000 tested, 1.2% active; Jurkat E6.1 viability, ATP luminescence, 48 h;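 active = inhibition above the mean inhibition of all tested compounds plus 3 SD, cut at about 28% in these data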
MT1-MMP txn act: MT1-MMP promoter transcription activation. HT1080 MT1-MMP promoter luciferase reporter, luminescence, overnight; stronger effect = higher value. activation factor at 10 µM. 86,000 tested, 0.16% active;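 active = activation factor of at least 2 for MT1-MMP transcription at 10 µM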
HEK293 NFkB inh: lowers PMA/ionomycin-induced NF-kB signal in HEK293 cells; HEK-293 NF-kB luciferase reporter, luminescence; inhibition, % at 3 µM; 62,000 tested, 0.21% active; AID 465;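 active = inhibition above the mean of all tested compounds plus 3 SD, cut at about 40% in these data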;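 also: 0% = stimulated DMSO wells and 100% = 10 µM reference inhibitor 5653914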
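Signal: luciferase luminescence; Material: HEK-293 cells with stable firefly luciferase reporter driven by four HIV NF-kB elements; Probe or stimulus: PMA with ionomycin; Replication: tested once; Times: 1 h compound pretreatment, then 16 h stimulation at 37 °C, 5% CO2; Benchmarks: DMSO and 10 µM reference inhibitor; Evaluation: per-plate % inhibition versus controls.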
RORA act: RORA (human) activation; 65,000 tested, 1.5% active; P35398; CHO-K1 Gal4-RORA LBD luciferase reporter, luminescence; percent increase over mock-subtracted basal signal; AID 560; activation, % at 10 µM;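 active = activation above the mean of all tested compounds plus 3 SD, cut at about 49% in these data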;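 also: 0% = DMSO-treated RORA cells and 100% = added signal equal to DMSO minus mock-transfected cells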
SF1 activator: activators of human nuclear receptor SF-1; CHO-K1 Gal4-SF-1 LBD luciferase reporter; % increase over DMSO SF-1-specific signal; activation, % at 10 µM; 65,000 tested, 1.9% active;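 active = activation above the mean activation of all tested compounds plus 3 SD, cut at about 50% in these data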
Target sequence (Q13285 whole entry, looked up, the tested form may be a part): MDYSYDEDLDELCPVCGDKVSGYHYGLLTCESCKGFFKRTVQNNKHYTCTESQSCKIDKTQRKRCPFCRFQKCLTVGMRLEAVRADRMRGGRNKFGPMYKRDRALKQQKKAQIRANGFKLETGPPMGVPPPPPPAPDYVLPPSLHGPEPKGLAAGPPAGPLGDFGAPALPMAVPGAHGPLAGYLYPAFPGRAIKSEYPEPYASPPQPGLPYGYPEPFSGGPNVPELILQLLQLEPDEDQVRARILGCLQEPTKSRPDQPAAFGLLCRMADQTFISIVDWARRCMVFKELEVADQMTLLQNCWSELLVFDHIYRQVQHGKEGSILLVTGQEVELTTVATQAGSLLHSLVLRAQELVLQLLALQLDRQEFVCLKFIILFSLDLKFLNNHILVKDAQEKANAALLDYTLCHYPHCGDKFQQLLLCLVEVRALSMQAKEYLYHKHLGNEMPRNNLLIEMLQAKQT
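Material: CHO-K1 cells with Gal4–hSF-1 LBD chimera plus Gal4-driven luciferase / Input: 4,000 CHO-K1 cells per well / Incubation: compound exposure 20 h at 37 °C / Signal: luminescence read 15 min after SteadyLite luciferase reagent, after room-temperature equilibration / Read-out: percent activation versus DMSO / Benchmarks: DMSO negative control and −SF1 background wells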
An asterisk follows results filed as active; nt = no result shown. Shown are actives, neighbours in structure and some others; about 2.9% of the full set was active somewhere.

SMILES	Jurkat tox 60K	MT1-MMP txn act	HEK293 NFkB inh	RORA act	SF1 activator
CCc1nnc(NC(=O)c2ccc(S(=O)(=O)N(CC(C)C)CC(C)C)cc2)o1	94*	1	25	-4	-14
COc1ccc(CN(C(=O)CO)[C@@H](CO[Si](c2ccccc2)(c2ccccc2)C(C)(C)C)c2cccc(NC(C)=O)c2OC)cc1OC	nt	1.2	nt	nt	nt
C#CCN(Cc1ccccc1)C(=O)/C=C/c1ccccc1	nt	1.2	nt	nt	nt
CCOc1ccc(OCC)c(NC(=O)C2CCCN2S(=O)(=O)c2cccc3cccnc23)c1 (centres undefined)	8	1	5	6	58*
CC(=NCCCn1ccnc1)c1c(-c2ccccc2)[nH]n(-c2nc3ccccc3s2)c1=O	nt	1.1	nt	nt	nt
COC(=O)c1ccc(Cl)c(NS(=O)(=O)c2ccc3c(c2)OCCO3)c1	58*	0.9	10	38	23
C=CS(=O)(=O)c1ccc(Oc2ccc(S(=O)(=O)C=C)cc2)cc1	100*	0	81*	-94	-97
CCOc1ncccc1C(=O)OCC(=O)N1CC(=O)Nc2ccccc21	-7	1	9	-4	0
OCc1cn(-c2ccccc2)nc1-c1ccc2c(c1)OCCO2	-4	2.1*	-27	73*	43
Nc1nc(CSCCO)nc(Nc2ccccc2)n1	nt	1.2	nt	nt	nt
Cc1csc2nc(CSc3ccc(Cl)cc3)cn12	-5	0.9	-26	-6	32
Cc1c(/C(O)=C2/C(=O)C(=O)N(CCN3CCOCC3)C2c2cccs2)cnn1-c1ccccc1 (centres undefined)	2	1.2	1	6	12
O=C(NCc1cccnc1)c1ccc(NC(=O)c2ccco2)cc1	nt	1.1	nt	nt	nt
Oc1c(CN2CCCCC2)cc(Br)c2cccnc12	49*	0.8	19	11	-69
COc1cc(-c2nc(-c3cccc(C)c3)no2)cc(OC)c1OC	3	1.5	12	10	12
O=C(CN1CCC(NC(=O)c2cccc(F)c2)CC1)NCc1ccccc1F	nt	1	10	24	7
Cc1nc2ccccc2n1CC(=O)NCc1ccccc1	41*	1.1	18	-7	-13
COc1ccc(-c2cc(C(=O)N3CCN(c4ccccn4)CC3)c3ccccc3n2)cc1	nt	1.8	-11	74*	90*
OCCN1CCN(C(c2cccs2)c2ccc3cccnc3c2O)CC1 (centres undefined)	53*	0.9	8	-11	20
CN1CCN(c2ccc(C(=O)c3ccc(F)cc3)cc2)CC1	1	1.1	-20	61*	38
O=C1N=C(N2CCOCC2)S/C1=C1\C(=O)N(Cc2ccccc2)c2ccccc21	-4	1.4	-5	42	30
CCOC(=O)c1sc(NC(=O)CSc2n[nH]c(-c3ccc(Cl)cc3Cl)n2)c(C#N)c1C	nt	1.1	nt	nt	nt
COc1ccccc1C1CC(c2ccc(C)cc2)Nc2ncnn21 (centres undefined)	4	1.2	19	-8	-11
COc1ccc(OC)c(C(=O)CSc2nnc(-c3cccnc3)n2C)c1	-11	1.2	13	-7	1
CCOC(=O)c1ccc(NC(=O)c2ccc(CN3CCOCC3)cc2)cc1	53*	1	31	-6	5
SMILES	Jurkat tox 60K	MT1-MMP txn act	HEK293 NFkB inh	RORA act	SF1 activator
Cc1ccc2cc(CN(Cc3ccco3)C(=O)c3cccs3)c(=O)[nH]c2c1	92*	0.8	10	76*	45
O=c1oc2ccccc2cc1-c1nnc(NCc2ccco2)s1	nt	1.6	nt	nt	nt
CCCC(=O)Nc1ccc(NC(=O)c2ccccn2)cn1	nt	0.9	-15	89*	27
CCn1nnnc1SCC(=O)Nc1nc2ccc(OC)cc2s1	nt	1.1	nt	nt	nt
Cc1ccc(NC(=O)NCCN2C(=O)C3C4C=CC(C4)C3C2=O)cc1 (centres undefined)	-11	1.4	-33	74*	98*
O=C(NC1CCCCC1)N(Cc1cc2cc3c(cc2[nH]c1=O)OCCO3)C1CCCCC1	nt	0.9	nt	nt	nt
CCOC(=O)CS(=O)(=O)c1nc(-c2ccc(F)cc2)cc(C(F)(F)F)n1	34*	0.5	14	-61	-33
CCOC(=O)N1CCC(N2C(=O)c3ccccc3C2Nc2ccc(Cl)cn2)CC1 (centres undefined)	7	1.3	11	-15	-9
O=C(Nc1nnc(Cc2ccccc2)s1)c1ccco1	nt	1.6	nt	nt	nt
COC(=O)[C@@H]1C[C@H]1[C@@H](NC(=O)c1cc(C)on1)c1ccccc1	nt	1.2	nt	nt	nt
COC(=O)c1cc(Br)c(=O)n(-c2ccc(F)cc2)c1	nt	1.1	nt	nt	nt
Cc1oc(C(C)(C)C)cc1C(=O)Nc1ccc2c(c1)OCCO2	-1	1.8	-20	64*	57*
Cc1ccc2nc(SC(C)C(=O)N3CCCC3)[nH]c2c1 (centres undefined)	1	1.5	0	22	28
Cc1ccccc1Nc1nn2c(=O)c3ccccc3nc2s1	-8	1.4	-24	43	73*
COc1cccc(-c2noc(-c3cccs3)n2)c1	-2	1.3	-34	66*	-8
CN1C(=O)CSc2ccc(NC(=O)N3CCc4ccccc43)cc21	1	1.2	-56	75*	105*
Cc1nc2ccccc2c(=O)n1NC(=O)c1ccc(F)cc1Cl	5	1.1	8	4	15
Cn1c(NC(=O)CCC2CCCCC2)cc(=O)n(C)c1=O	3	1.5	-25	38	92*
COc1ccc(S(=O)(=O)N(CCc2ccccc2)CC(=O)NC(C)C)cc1	nt	1.3	nt	nt	nt
CCNc1nc(N)c(C(=O)c2ccc(Cl)s2)s1	0	1.7	-16	50*	31
COC(=O)c1sc(NC(=O)c2oc3ccccc3c2C)nc1C	nt	2.3*	nt	61*	58*
COc1ccc(N2CCN(C(=O)CSc3nnc(Cn4nnc5ccccc54)n3C)CC2)cc1	6	1.1	-6	-12	6
Cc1ccc(SCc2nc(-c3ccccc3)no2)cc1	4	1.2	0	3	5
Nc1nnc(-c2cc3ccccc3oc2=O)s1	4	1.8	3	42	55*
O=C(O)c1cccc(COc2ccc(CO)cc2Cl)c1	7	0	94*	-94	-94
Cc1occc1-c1nc(-c2ccncc2)no1	-4	1.1	14	-11	5
c1ccc(CSCc2cn3ccsc3n2)cc1	2	1.7	-21	58*	54*
COc1ccc(-c2cc3nc4c(c(=O)n3[nH]2)CCC4)cc1	-3	1.1	-22	54*	63*
